Measured values from ChEMBL document CHEMBL5252523, “Searching for New Leads for Tuberculosis: Design, Synthesis, and Biological Evaluation of Novel 2-Quinolin-4-yloxyacetamides” (J Med Chem, 2016).
In brackets after ≈: the same amount, converted by molar mass.

Columns and labels:
[1] = test system: Mycobacterium tuberculosis; assay: Antimycobacterial activity against Mycobacterium tuberculosis H37Rv ATCC 25618 assessed as inhibition of microbial growth incubated for 6 days by resazurin based assay; assay type: functional; conditions: H37Rv ATCC 25618, 144 h, time 6 day
Summary of the method: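 Ten two-fold dilutions made in neat DMSO, tested in Middlebrook 7H9 with the H37Rv inoculum. Controls: isoniazid from 4 μg/ml as positive control; rifampicin 1 μM as no-growth control. Plates sat sealed at 37 °C without shaking for 6 days.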

[2] = Cytotoxicity against human HepG2 cells assessed as cell growth inhibition incubated for 48 hrs by CellTiter-Glo reagent based analysis; assay type: toxicity
Summary of the method: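 HepG2 cells kept in Eagle's MEM with 10% heat-inactivated FBS, 1% NEAA and penicillin/streptomycin, seeded at ~3000 cells/well onto pre-dispensed compound. Incubation was 48 h at 37 °C, 5% CO2. Plates were equilibrated to room temperature, CellTiter-Glo was added, and ATP luminescence was read after 10 min as the viability read-out.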

[3] = Artificial membrane permeability of the compound incubated for 3 hrs by HPLC analysis; assay type: ADME; conditions: PAMPA, read-out: permeability
[4] = Kinetic aqueous solubility of compound in phosphate buffer at pH 7.4 incubated for 1 hrs by CLND assay; assay type: physicochemical; conditions: read-out: Kinetic_solubility
[5] = Chromatographic hydrophobicity index, log D of the compound in phosphate buffer at pH 7.4 by UV-HPLC analysis; assay type: physicochemical

SMILES	MIC [1] [µM]	IC50 at 48 h [2] [µM]	Papp at 3 h [3] [×10⁻⁶ cm/s]	solubility kinetic at 1 h [4] [µM]	chromatographic logD [5]
COc1ccc2nc(C)cc(OCC(=O)Nc3ccccc3)c2c1	2	39.8	37	63 (≈ 20.3 µg/mL)	4.28
COc1cccc(NC(=O)COc2cc(C)nc3ccc(OC)cc23)c1	6.4	> 100	47	35 (≈ 12.3 µg/mL)	4.49
COc1ccc2nc(C)cc(OCc3ccc4ccccc4n3)c2c1	32	31.6	47	21 (≈ 6.94 µg/mL)	5.48
COc1ccc2nc(C)cc(OCC(=O)Nc3cc(C)c(OC)c(C)c3)c2c1	1	7.94	32	17 (≈ 6.47 µg/mL)	4.99
COc1ccc2nc(C)cc(OCC(=O)Nc3c(C)cccc3C)c2c1	125	> 100	63	112 (≈ 39.2 µg/mL)	4.55
COc1ccc2nc(C)cc(OC(C(=O)Nc3cc(C)cc(C)c3)c3ccccc3)c2c1 (stereo not given)	> 125	> 100	< 3	2 (≈ 0.853 µg/mL)	7.13
Cc1cc(C)cc(NC(=O)COc2cc(C(F)(F)F)nc3cc4c(cc23)OCO4)c1	> 250	> 100	< 3	< 1	6.73
COc1ccc2nc(C)cc(NCC(=O)Nc3cc(C)cc(C)c3)c2c1	47	6.31	31	204 (≈ 71.3 µg/mL)	3.59
Cc1cc(C)cc(NC(=O)COc2cc(C(F)(F)F)nc3ccc(OC(F)(F)F)cc23)c1	> 250	> 100	< 0.3	34 (≈ 15.6 µg/mL)	7.96
COc1ccc2nc(C)cc(OCC(=O)Nc3nccs3)c2c1	> 250	> 100	112	54 (≈ 17.8 µg/mL)	3.2
COc1ccc2nc(C(F)(F)F)cc(OCC(=O)Nc3cc(C)cc(C)c3)c2c1	> 250	> 100	< 1	15 (≈ 6.07 µg/mL)	7.02
COc1ccc2nc(C)cc(OCC(=O)Nc3ccncn3)c2c1	> 250	> 100	52.5	27.5 (≈ 8.92 µg/mL)	2.53
COc1ccc2nc(C)cc(OCC(=O)Nc3ccc(F)cc3)c2c1	12	63.1	23	104 (≈ 35.4 µg/mL)	4.49
Cc1cc(C)cc(NC(=O)COc2cc(C(F)(F)F)nc3c(C(F)(F)F)cccc23)c1	> 250	> 100	< 1	< 1	7.73
COc1ccc2nc(C)cc(OCC(=O)Nc3cc(OC)c(OC)c(OC)c3)c2c1	62	> 100	62	34 (≈ 14 µg/mL)	3.95
Cc1cc(C)cc(NC(=O)COc2cc(C)nc3ccc(OCc4ccccc4)cc23)c1	> 250	> 100	< 1	< 1	7.03
CCOc1ccc2nc(C(F)(F)F)cc(OCC(=O)Nc3cc(C)cc(C)c3)c2c1	> 250	> 100	< 0.3	< 1	7.55
COc1ccc2nc(C)cc(OC3CCN(c4ccccc4)C3=O)c2c1 (stereo not given)	125	100	55	215 (≈ 74.9 µg/mL)	4.99
COc1ccc2nc(C)cc(OCC(=O)Nc3cc(C)nc(C)n3)c2c1	> 250	> 100	1.2	5 (≈ 1.76 µg/mL)	3.24
COc1ccc2nc(C)cc(OCC(=O)Nc3ccccn3)c2c1	15.7	> 100	48	29 (≈ 9.38 µg/mL)	3.49
COc1ccc2nc(C)cc(OC(C)C(=O)Nc3cc(C)cc(C)c3)c2c1 (stereo not given)	125	39.8	32	61 (≈ 22.2 µg/mL)	5.76
COc1ccc2nc(C)cc(OCC(=O)Nc3cccnc3)c2c1	62.5	> 100	33	32 (≈ 10.3 µg/mL)	2.46
COc1ccc2nc(C)cc(OCC(=O)NCc3cc(C)cc(C)c3)c2c1	31	> 100	< 0.3	92 (≈ 33.5 µg/mL)	5.25
COc1ccc2nc(C)cc(OCC(=O)Nc3ccc(Cl)c(OC)c3)c2c1	> 125	> 100	57	13 (≈ 5.03 µg/mL)	5.09
COc1ccc2nc(C)cc(OCC(=O)Nc3ccncc3)c2c1	> 250	> 100	56	91.5 (≈ 29.6 µg/mL)	2.5
CCC(Oc1cc(C)nc2ccc(OC)cc12)C(=O)Nc1cc(C)cc(C)c1 (stereo not given)	> 250	79.4	39	123 (≈ 46.6 µg/mL)	6.28
